Experiments:
Type in all cases: functional
HOP-92 = assay: Antitumor activity against human HOP92 cells after 48 hrs by SRB assay; conditions: HOP-92, 48 h
Summary of the method: (§1)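 NCI60 panel in RPMI 1640 with 5% FBS and 2 mM L-glutamine. Cells were plated at 5000–40,000/well by doubling time, held 24 h, then time-zero plates were TCA-fixed. Five concentrations (10-fold or half-log dilutions of DMSO stocks) were applied for 48 h at 37 °C, 5% CO2. Cells were fixed with cold TCA (10% final adherent, 16% suspension) and stained with 0.4% SRB. Bound dye was dissolved in 10 mM Tris and read at 515 nm. GI50, TGI and LC50 were calculated per line.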

RPMI-8226 = assay: Antitumor activity against human RPMI8226 cells after 48 hrs by SRB assay; conditions: RPMI-8226, 48 h; summary of the method: as §1
LOX IMVI = assay: Cytotoxicity against human LOXIMVI cells assessed as cellular growth at 10 uM after 48 hrs by SRB assay
Summary of the method: (§2)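 NCI60 single-dose screen of cells in RPMI 1640 with 5% FBS and 2 mM L-glutamine, preincubated 24 h at 37 °C, 5% CO₂. Cells were then exposed 48 h to compound added from DMSO stock. TCA-fixed, stained with 0.4% SRB in 1% acetic acid, dye solubilised in 10 mM Tris base and read at 515 nm. Growth is given as percent of untreated control.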

SK-MEL-5 = assay: Antitumor activity against human SK-MEL-5 cells after 48 hrs by SRB assay; conditions: SK-MEL-5, 48 h
Summary of the method: (§3)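 NCI60 panel cells grown in RPMI 1640 with 5% FBS and 2 mM L-glutamine, plated at 5000–40,000 cells/well and preincubated 24 h at 37 °C, 5% CO₂. Compound was added from DMSO at five concentrations, 10-fold or 1/2 log dilutions, then incubated 48 h.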

BT-549 = assay: Antitumor activity against human BT549 cells after 48 hrs by SRB assay; conditions: BT-549, 48 h
Summary of the method: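 NCI60 screen: cells grown in RPMI 1640 with 5% FBS and 2 mM L-glutamine, plated at 5000–40,000 cells/well by doubling time, preincubated 24 h at 37 °C with 5% CO2. Compounds were diluted from DMSO stocks and given for 48 h, at five concentrations for dose response. A time-zero plate was TCA-fixed. Cells were TCA-fixed, stained with 0.4% SRB and read at 515 nm, with growth expressed relative to untreated controls.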

KM12 = assay: Cytotoxicity against human KM12 cells assessed as cellular growth at 10 uM after 48 hrs by SRB assay; summary of the method: as §2
SR = assay: Cytotoxicity against human SR cells assessed as cellular growth at 10 uM after 48 hrs by SRB assay
Summary of the method: (§4)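 NCI-60 panel lines grown in RPMI 1640 with 5% FBS and 2 mM L-glutamine. Plated at 5000–40,000 cells/well and preincubated 24 h at 37 °C, 5% CO₂, with time-zero plates fixed in TCA. Compounds, dissolved in DMSO and diluted in medium, were applied for 48 h. Cells were TCA-fixed (10% final for adherent, 16% for suspension) and stained with 0.4% SRB in 1% acetic acid. Dye was solubilised in 10 mM Tris base and read at 515 nm; growth was expressed as a percentage of untreated control.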

COLO 205 = assay: Antitumor activity against human COLO205 cells after 48 hrs by SRB assay; conditions: COLO 205, 48 h; summary of the method: as §1
HCT-116 = assay: Cytotoxicity against human HCT116 cells assessed as cellular growth at 10 uM after 48 hrs by SRB assay; summary of the method: as §2
A498 = assay: Antitumor activity against human A498 cells after 48 hrs by SRB assay; conditions: A498, 48 h; summary of the method: as §1
786-0 [1] = assay: Antitumor activity against human 786-0 cells after 48 hrs by SRB assay; conditions: 786-0, 48 h; summary of the method: as §1
U-251 = assay: Cytotoxicity against human U251 cells assessed as cellular growth at 10 uM after 48 hrs by SRB assay; summary of the method: as §4
PC-3 = assay: Antitumor activity against human PC3 cells after 48 hrs by SRB assay; conditions: PC-3, 48 h; summary of the method: as §1
NCI-H23 = assay: Antitumor activity against human NCI-H23 cells after 48 hrs by SRB assay; conditions: NCI-H23, 48 h; summary of the method: as §1
HL-60(TB) = assay: Cytotoxicity against human HL-60(TB) cells assessed as cellular growth at 10 uM after 48 hrs by SRB assay
MCF7 = assay: Antitumor activity against human MCF7 cells after 48 hrs by SRB assay; conditions: MCF7, 48 h; summary of the method: as §1
HOP-62 = assay: Antitumor activity against human HOP62 cells after 48 hrs by SRB assay; conditions: HOP-62, 48 h; summary of the method: as §1
TK-10 = assay: Antitumor activity against human TK10 cells after 48 hrs by SRB assay; conditions: TK-10, 48 h; summary of the method: as §3
MOLT-4 = assay: Antitumor activity against human MOLT4 cells after 48 hrs by SRB assay; conditions: MOLT-4, 48 h; summary of the method: as §1
786-0 [2] = assay: Cytotoxicity against human 786-0 cells assessed as cellular growth at 10 uM after 48 hrs by SRB assay; summary of the method: as §2
[3] = read-out: LC50 (the source's name)
[4] = read-out: pLC50 (the source's name) (converted)

`COc1ccc(/C(=C2/O[C@@H]([C@H]3COC(C)(C)O3)[C@H]3OC(C)(C)O[C@@H]23)c2cc(OC)c(OC)c(OC)c2)cc1O` showed a GI50 (HOP-92) of 5.45 µM, a TGI (HOP-92) of 31.8 µM and a CC50 (HOP-92; [3]) of over 100 µM. The LC50 (concentration killing 50% of starting cells) (RPMI-8226) was over 100 µM, the GI50 (RPMI-8226; read-out: GI50) was 4.63 µM and the TGI (RPMI-8226; read-out: TGI) was over 100 µM. For the same compound, the GI50 (RPMI-8226; read-out: pGI50 (converted)) was 4.68 µM, the CC50 (RPMI-8226; [4]) was over 100 µM and the TGI (RPMI-8226; read-out: pTGI (converted)) was over 100 µM. It also gave an Activity (LOX IMVI) of 36.94%, a GI50 (SK-MEL-5) of 2.69 µM and an LC50 (SK-MEL-5) of 49.3 µM. It also gave a TGI (SK-MEL-5) of 11.2 µM, a GI50 (BT-549; read-out: GI50) of 5.39 µM and a CC50 (BT-549; [3]) of over 100 µM. For the same compound, the TGI (BT-549; read-out: TGI) was over 100 µM, the GI50 (BT-549; read-out: pGI50 (converted)) was 5.37 µM and the CC50 (BT-549; [4]) was over 100 µM. The TGI (BT-549; read-out: pTGI (converted)) was over 100 µM, the Activity (KM12) was 26.71% and the Activity (SR) was 25.4%. The CC50 (COLO 205; [3]) was over 100 µM, the TGI (COLO 205; read-out: TGI) was over 100 µM and the GI50 (COLO 205; read-out: pGI50 (converted)) was 17.8 µM. For the same compound, the CC50 (COLO 205; [4]) was over 100 µM, the TGI (COLO 205; read-out: pTGI (converted)) was over 100 µM and the Activity (HCT-116) was 53.99%. It also gave a GI50 (A498; read-out: GI50) of 3.57 µM, a CC50 (A498; [3]) of over 100 µM and a TGI (A498; read-out: TGI) of over 100 µM. For the same compound, the GI50 (A498; read-out: pGI50 (converted)) was 35.5 µM, the CC50 (A498; [4]) was over 100 µM and the TGI (A498; read-out: pTGI (converted)) was over 100 µM. The GI50 (786-0 [1]) was 21.2 µM, the LC50 (786-0 [1]) was over 100 µM and the TGI (786-0 [1]) was 60.6 µM. For the same compound, the Activity (U-251) was 46.2%, the GI50 (PC-3; read-out: GI50) was 5.11 µM and the CC50 (PC-3; [3]) was over 100 µM. It also gave a TGI (PC-3; read-out: TGI) of over 100 µM, a GI50 (PC-3; read-out: pGI50 (converted)) of 5.13 µM and a CC50 (PC-3; [4]) of over 100 µM. For the same compound, the TGI (PC-3; read-out: pTGI) was over 100 µM, the GI50 (NCI-H23; read-out: GI50) was 7.98 µM and the CC50 (NCI-H23; [3]) was over 100 µM. The TGI (NCI-H23; read-out: TGI) was 46 µM, the GI50 (NCI-H23; read-out: pGI50 (converted)) was 7.94 µM and the CC50 (NCI-H23; [4]) was over 100 µM. The TGI (NCI-H23; read-out: pTGI (converted)) was 45.7 µM, the Activity (HL-60(TB)) was 20.71% and the GI50 (MCF7; read-out: GI50) was 3.76 µM. The CC50 (MCF7; [3]) was over 100 µM, the TGI (MCF7; read-out: TGI) was over 100 µM and the GI50 (MCF7; read-out: pGI50 (converted)) was 3.8 µM. For the same compound, the CC50 (MCF7; [4]) was over 100 µM, the TGI (MCF7; read-out: pTGI (converted)) was over 100 µM and the GI50 (HOP-62) was 5.93 µM. It also gave a TGI (HOP-62) of 25.5 µM, a CC50 (HOP-62; [3]) of 96.8 µM and a GI50 (TK-10; read-out: GI50) of 2.94 µM. For the same compound, the CC50 (TK-10; [3]) was over 100 µM, the TGI (TK-10; read-out: TGI) was 81.4 µM and the GI50 (TK-10; read-out: pGI50 (converted)) was 23.4 µM. For the same compound, the CC50 (TK-10; [4]) was over 100 µM, the TGI (TK-10; read-out: pTGI (converted)) was 61.7 µM and the LC50 (concentration killing 50% of cells) (MOLT-4) was over 100 µM. The GI50 (MOLT-4; read-out: GI50) was 6.93 µM, the TGI (MOLT-4; read-out: TGI) was over 100 µM and the GI50 (MOLT-4; read-out: pGI50 (converted)) was 6.92 µM. For the same compound, the CC50 (MOLT-4; [4]) was over 100 µM, the TGI (MOLT-4; read-out: pTGI) was over 100 µM and the Activity (786-0 [2]) was 100.71%.

From ChEMBL document CHEMBL1828575, “Design, synthesis and antiproliferative activities of biarylolefins based on polyhydroxylated and carbohydrate scaffolds” (Eur J Med Chem, 2011)
